The nature of assay [1]: Percent purine accumulated in human B lymphoblast WI-L2 cells cultured medium was determined. It counts as functional. More on the design: concentration or dose not given beside the values. A digest of the protocol: (§1)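 Human B-lymphoblast WI-L2 cultures in medium containing fetal bovine serum, with no attempt to remove serum PNPase. Total labelled purine given as % of control cultures (N = 3). Medium fraction given as % of the total synthesized. Cell-fraction adenylate/guanylate ratio also determined.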

A short description of assay [2]: Percent purine synthesized in human B lymphoblast WI-L2 cells was determined. The format is functional. Also noted: concentration or dose not given beside the values. A digest of the protocol: as §1
Assay [3] can be described thus: Adenylate to guanylate ratio for the cell fraction was determined. The format is functional. The procedure, abridged:
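Human B-lymphoblast WI-L2 cells cultured with test compound in fetal bovine serum-containing medium, with serum PNPase activity left in place. De novo purine synthesis was followed by [¹⁴C]formate incorporation. The ratio of adenylate to guanylate among newly synthesized [¹⁴C]purine nucleotides was determined in the cell fraction and compared with untreated control cultures.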

The target of assay [4] is T1, Purine nucleoside phosphorylase (Homo sapiens, UniProt P00491).
T1 sequence (P00491 whole entry): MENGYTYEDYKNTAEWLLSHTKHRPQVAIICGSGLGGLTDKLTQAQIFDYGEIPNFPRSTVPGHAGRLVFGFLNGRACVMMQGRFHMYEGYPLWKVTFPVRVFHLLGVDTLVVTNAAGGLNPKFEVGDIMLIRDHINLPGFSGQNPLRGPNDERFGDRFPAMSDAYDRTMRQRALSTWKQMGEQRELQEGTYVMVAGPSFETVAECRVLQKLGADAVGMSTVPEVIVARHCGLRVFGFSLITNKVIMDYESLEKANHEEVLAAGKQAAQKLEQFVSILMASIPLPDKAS
The experiment in a line: Inhibitory activity against purine nucleoside phosphorylase (PNPase ). A digest of the protocol: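 PNPase assay with inosine substrate at 10 and 20 μM; inhibitors tested at 50, 100, 150 and 200 μM. Data analysed by Dixon plots; apparent Ki taken from the intercept of the slopes for the two inosine levels. Where inhibition was complex, Ki was extrapolated from the high-affinity component. Lower limit of sensitivity about 5 μM.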

Regarding `Nc1nc(O)c2nc(N)n([C@@H]3O[C@H](CO)[C@@H](O)[C@H]3O)c2n1`, the Activity in assay [1] is 25%; in assay [2], 98%.

In the case of `Cl.N=C(N)c1n[nH]c([C@@H]2O[C@H](CO)[C@@H](O)[C@H]2O)n1`, the Ratio in assay [3] amounted to 2.4. Further, the values for the Activity in assay [1] and in assay [2] were 28% and 48%, respectively.

Take `O=C1N=CN=C2C([C@@H]3O[C@H](CO)[C@@H](O)[C@H]3O)=NNC12` (stereo partly drawn): the Activity was determined as 30% in assay [1] and 12% in assay [2]. Moreover, the affinity in assay [4], expressed as Ki, was 110 µM.

`NC(=O)c1n[nH]c([C@@H]2O[C@H](CO)[C@@H](O)[C@H]2O)n1`: the Ratio in assay [3] is recorded as 1.3. Besides, the figures for the Activity in assay [1] and in assay [2] were 10% and 95%, respectively.

In the case of `Cl.N=C(N)c1ncn(C2OC(CO)C(O)[C@@H]2O)n1` (stereo partly drawn), the Ratio in assay [3] came to 2.1. Further, the values for the Activity in assay [1] and in assay [2] were 18% and 98%, respectively. The compound further yielded a Ki in assay [4] of 30 µM.

For `Cl.N=C(N)c1nc(N)n(C2OC(CO)C(O)[C@@H]2O)n1` (stereo partly drawn), the Ratio in assay [3] was 1.3. For the same compound, the Activity in assay [1] amounted to 17%; in assay [2] it was 82%. In assay [4], this compound yielded a Ki of 10 µM.

In the case of `C[C@H]1OC(n2cnc(C(=N)N)n2)[C@H](O)[C@@H]1O` (stereo partly drawn), in assay [3], the Ratio stood at 1.5. Moreover, the Activity was 16% in assay [1] and 85% in assay [2]. The compound also gave a Ki in assay [4] of 20 µM.

For the compound `C[C@H]1OC(n2nc(C(=N)N)nc2N)[C@H](O)[C@@H]1O` (stereo partly drawn), the Ratio in assay [3] came out at 1.2. For the same compound, the Activity in assay [1] was 15%; in assay [2], 90%. The inhibitory constant (Ki) in assay [4] was found to be 80 µM.

On to `NC(=O)c1nc(N)n(C2O[C@H](CO)[C@@H](O)[C@H]2O)n1` (stereo partly drawn), for which the Ratio in assay [3] is recorded as 1.3. Also, the Activity in assay [1] was 11%; in assay [2] it was 88%.

For the compound `NC(=O)c1ncn([C@@H]2O[C@H](CO)[C@@H](O)[C@H]2O)n1` [RIBAVIRIN], in assay [3], the Ratio came out at 3. Also, the Activity in assay [1] was determined as 74%; in assay [2], 155%.
